# From PubChem
# PfGluPho inh – PfG6PD (Plasmodium falciparum) enzyme inhibition | inhibition, % at 20 µM | PfGluPho enzyme, NADPH resazurin-diaphorase fluorescence | hit rate 0.78% among 350,000;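 active = inhibition reaching at least a set limit at 20 µM in the primary screen, cut at about 59% in these data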;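 also: 0% = DMSO wells with substrate and 100% = DMSO wells lacking glucose-6-phosphate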
# G6PDH CS – inhibits Leuconostoc G6PDH, flagging false hits in G6PDH-based assays | AID 1020 | hit rate 0.12% among 200,000 | Purified L. mesenteroides G6PDH, diaphorase/resazurin coupled fluorescence, 45 min | inhibition, % at 5 µM; in the data active = inhibition above about 50%
# Diaph inh CS – diaphorase inhibition or chemical oxidation counter-screen; hit rate 0.69% among 190,000; diaphorase resazurin-to-resorufin fluorescence, NADH, 16 min; bacterial (C. kluyveri) enzyme, not human; AID 1217; inhibition, % at 20 µM;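 active = primary screen inhibition at 20 µM above a set limit, cut at about 50% in these data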;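 also: plate controls were DMSO with full reaction for no effect and wells lacking NADH for full effect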
#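 Detection: fluorescence of resorufin formed from resazurin, Ex 544/Em 590 nm; test system: Clostridium kluyveri diaphorase enzyme; amount: 0.14 U/mL diaphorase, enzyme working solution; times: 16-min room-temperature incubation before reading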
# Diaph act CS – counter-screen for diaphorase-based assays: diaphorase activators and chemical reducers; Diaphorase/resazurin coupled assay, resorufin fluorescence, 16 min; stronger effect = higher value; 1 = vehicle wells, 0 = NADH-free wells; activation factor at 20 µM; hit rate 0.005% among 190,000;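 active = diaphorase activity raised at least twofold by the compound at 20 µM; inactive = activation factor below 2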
#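 Material: purified diaphorase enzyme from Clostridium kluyveri / Medium: HEPES pH 7.4 buffer with MgCl2 and Tween 20 / Schedule: enzyme reaction of 16 min at room temperature / Measured by: resorufin fluorescence, excitation 544 nm, emission 590 nm / Evaluation: rise in resorufin formation, marking diaphorase activation or chemical reduction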
# HKDC1 inh – blocks human hexokinase HKDC1 activity. Q2TB90. recombinant HKDC1, G6PDH/diaphorase resazurin coupled fluorescence. inhibition, % at 20 µM. hit rate 0.16% among 340,000;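 active = inhibition above about 35% when tested at 20 µM, limit read from the data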;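 also: plate controls were DMSO wells with enzyme for no effect and DMSO wells lacking enzyme for full effect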
# Target sequence (Q2TB90 whole entry, looked up): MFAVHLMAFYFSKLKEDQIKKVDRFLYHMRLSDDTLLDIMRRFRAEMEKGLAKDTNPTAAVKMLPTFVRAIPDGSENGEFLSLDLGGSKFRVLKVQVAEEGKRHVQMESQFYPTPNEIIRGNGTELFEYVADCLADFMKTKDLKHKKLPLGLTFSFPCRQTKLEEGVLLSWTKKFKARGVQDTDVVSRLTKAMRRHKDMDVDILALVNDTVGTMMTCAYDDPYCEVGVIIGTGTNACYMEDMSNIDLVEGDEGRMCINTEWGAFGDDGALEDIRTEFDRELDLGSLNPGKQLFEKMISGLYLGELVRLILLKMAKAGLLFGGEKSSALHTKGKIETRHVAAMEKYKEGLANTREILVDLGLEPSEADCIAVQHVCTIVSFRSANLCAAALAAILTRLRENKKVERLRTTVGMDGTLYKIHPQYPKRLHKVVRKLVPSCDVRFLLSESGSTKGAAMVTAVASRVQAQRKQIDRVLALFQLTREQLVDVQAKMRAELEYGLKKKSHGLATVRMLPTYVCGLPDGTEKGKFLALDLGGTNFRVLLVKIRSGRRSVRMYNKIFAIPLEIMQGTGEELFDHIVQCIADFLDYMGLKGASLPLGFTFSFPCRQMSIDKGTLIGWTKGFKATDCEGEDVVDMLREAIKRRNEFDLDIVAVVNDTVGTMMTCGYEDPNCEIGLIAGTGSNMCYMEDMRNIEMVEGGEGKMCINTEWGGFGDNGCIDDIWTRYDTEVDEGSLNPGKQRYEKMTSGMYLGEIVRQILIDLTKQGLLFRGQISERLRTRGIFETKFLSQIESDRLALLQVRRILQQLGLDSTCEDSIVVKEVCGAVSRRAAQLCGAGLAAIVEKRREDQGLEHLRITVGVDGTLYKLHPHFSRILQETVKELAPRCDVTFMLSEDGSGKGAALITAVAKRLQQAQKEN
#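 Assay system: in-house recombinant HK5 (HKDC1) enzyme. Input: HKDC1 at 5 µg/mL. Medium: Tris pH 8.0 buffer with MgCl2, Tween-20, BSA, BME. Dosing: single 20 µM dose. Schedule: 90 min reaction incubation at room temperature, dark. Signal: resazurin-to-resorufin fluorescence via G6PDH and diaphorase coupling, 525/613 nm. Controls: DMSO-enzyme wells negative, buffer-substituted wells positive.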
# PfG6PD confirm – PfG6PD inhibition, single-dose confirmed; shares compounds with PfGluPho inh; recombinant PfGluPho, NADPH-diaphorase-resazurin fluorescence; inhibition, % at 20 µM; hit rate 34% among 2,400; AID 504753;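 active = inhibition of at least 50% at 20 µM in any single replicate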;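 also: 0% = DMSO with substrate and 100% = DMSO lacking glucose-6-phosphate substrate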
# Diaph ctr 10uM – inhibits diaphorase or oxidizes, flagging false PfG6PD hits; diaphorase-coupled resazurin reduction, fluorescence, NADPH 10 uM; hit rate 39% among 820; shares compounds with PfGluPho inh; inhibition, % at 20 µM;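 active = average inhibition reaching 50% or more with the compound at 20 µM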;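 also: resorufin red fluorescence formed as diaphorase reduces resazurin using NADPH; 0% = DMSO with enzyme and 100% = DMSO without enzyme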
# Diaph ctr 30uM – counter-screen for P. falciparum G6PD inhibitors: diaphorase inhibitors, oxidizers; Diaphorase/resazurin coupled assay, resorufin fluorescence, 30 uM NADPH; hit rate 29% among 820; inhibition, % at 20 µM; shares compounds with PfGluPho inh;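 active = inhibition averaging 50% or more, tested at 20 µM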;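 also: 0% = DMSO with enzyme and 100% = DMSO wells lacking diaphorase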
# * hit, by the source's call; nt = not tested or not shown. Rows were chosen to be rich in hits. Some 1.3% of all compounds tested hit in one or more screens of this group.
SMILES,PfGluPho inh,G6PDH CS,Diaph inh CS,Diaph act CS,HKDC1 inh,PfG6PD confirm,others
CC1(C)Nc2ccc(O)cc2-c2c1ssc2=S,72*,8,45,0.6,12,55*,Diaph ctr 10uM=0;Diaph ctr 30uM=10
O=C(CSc1n[nH]c(=O)[nH]c1=O)c1ccccc1,-4,0,4,1,-8,nt,
O=C(Nc1cccc([N+](=O)[O-])c1)c1ccc2ccccc2c1O,78*,nt,nt,nt,15,8,
COc1ccc(NCc2cc3cc(OC)ccc3[nH]c2=O)cc1,73*,36,46,0.5,5,26,
O=C(CSc1nnc2c(n1)[nH]c1ccccc12)Nc1cccc(S(=O)(=O)N2CCOCC2)c1,62*,nt,nt,nt,8,16,
CC(C)(C)c1csc(NC(=O)C2COc3ccccc3O2)n1 (centres undefined),15,nt,nt,nt,1,nt,
C=CCSc1nnc(NC(=O)c2ccc(Cl)nc2)s1,82*,3,-1,1,3,78*,Diaph ctr 10uM=72*;Diaph ctr 30uM=49
O=C(COC(=O)c1cccc2c1C(=O)c1ccccc1C2=O)NC1CCCCC1,-18,-20,24,0.8,11,nt,
CC1(OC(=O)CCc2ccccc2)C(=O)C=C2C=C(c3ccc(C#N)cc3)N(C3CCCCC3)C=C2C1=O (centres undefined),75*,nt,nt,nt,21,26,
CC1(OC(=O)CCc2ccccc2)C(=O)C=C2C=C(c3ccc(C#N)cc3)N(CCc3c[nH]c4ccccc34)C=C2C1=O (centres undefined),79*,nt,nt,nt,30,27,
CC(C)C1(C(C)C)OC(=O)c2ccccc21,8,0,5,0.9,-19,nt,
CCCCn1c(CNC(=O)CCC)nc2ccccc21,-3,-2,11,0.9,-3,nt,
OCC1OC(Oc2cccc3ccccc23)C(O)C(O)C1O (centres undefined),-1,nt,nt,nt,-1,nt,
Cc1ccc2nc(SCC(=O)N/N=C/c3ccco3)cc(C)c2c1,69*,4,24,0.8,0,50*,Diaph ctr 10uM=66*;Diaph ctr 30uM=36
O=C1C=C(O)c2[nH]c(=O)ccc2C1=O,69*,nt,nt,nt,22,30,
Cc1cc(C)n2nc(C(=O)NCc3cccc(C(F)(F)F)c3)nc2n1,8,4,-11,1.1,-5,nt,
Cc1ccc(CNC(=O)c2ccc([N+](=O)[O-])o2)cc1,15,8,6,0.9,5,nt,
COc1ccc(C(=O)c2cnc[nH]2)cc1OC,-20,nt,nt,nt,-5,nt,
C#CCOCCOCCOCCNc1nc(N2CCN(C(=O)CCCCCCCCCCNC(=O)[C@H](CCCCN)n3cc(C[C@@H](C)CC)nn3)CC2)nc(N2CCN(C(=O)CCCCCCCCCCNC(=O)[C@H](CCCCN)n3cc(C[C@@H](C)CC)nn3)CC2)n1,74*,nt,nt,nt,4,-20,
C(=N\NC1=Nc2cccc3cccc1c23)/c1ccccn1,65*,0,2,1,0,14,
Cc1c(C(=O)Nc2cccc([N+](=O)[O-])c2)cnn1-c1ccccc1,74*,nt,nt,nt,-1,27,
COc1ccc(S(=O)(=O)Nc2c(C)nc3nc[nH]n3c2=O)cc1,8,5,5,0.9,1,nt,
COc1cccc(C=Nc2cccnc2)c1O,nt,-1,19,0.8,nt,nt,
CC(=O)Nc1cc([N+](=O)[O-])ccc1OCc1ccccc1,72*,nt,nt,nt,0,50*,Diaph ctr 10uM=45;Diaph ctr 30uM=37
COc1ccc(C(C)=O)c(OCC(=O)NCCC2=CCCCC2)c1,65*,nt,nt,nt,nt,44,
SMILES,PfGluPho inh,G6PDH CS,Diaph inh CS,Diaph act CS,HKDC1 inh,PfG6PD confirm,others
O=C(NCCc1c[nH]c2ccccc12)/C(=C\c1cccnc1)NC(=O)c1cccs1,-4,4,18,0.8,-8,nt,
O=C(/C=C/c1ccccc1)Nc1scc(-c2ccccc2)c1C(=O)O,61*,-2,8,0.9,2,26,
O=C(CC(=O)N/N=C/c1ccc(Cl)cc1Cl)NCc1ccccc1,28,6,5,1,-4,nt,
CC(C)(C)S(=O)N1Cc2cc(=O)n(Cc3ccccc3)cc2[C@@H]1CCO (some centres undefined),16,nt,nt,nt,7,nt,
CN(C)c1ccc(/C=C/c2ccc3c4ccccc4ccc3[n+]2-c2ccccc2)cc1,66*,-13,68*,0.3,26,68*,Diaph ctr 10uM=-16;Diaph ctr 30uM=-4
CC(=O)N=c1scc(-c2ccccc2)n1-c1cccc(O)c1,3,nt,nt,nt,-6,nt,
O=C(O)c1cc(N2C(=O)C=CC2=O)cc(N2C(=O)C=CC2=O)c1,121*,nt,nt,nt,-1,105*,Diaph ctr 10uM=-23;Diaph ctr 30uM=5
S=c1[nH]c(-c2ccccc2)cn1/N=C/c1cccs1,63*,nt,nt,nt,-2,27,
c1csc(-c2nn3c(Cn4cnc5ccccc54)nnc3s2)c1,75*,-9,30,0.7,-6,38,
Cc1nc2ccc(NC3=NCCCCC3)cc2s1,64*,5,-4,1,1,38,
O=C1C=CC(=O)N1Cc1ccccc1,71*,nt,nt,nt,0,-16,
CCOc1ccc(NC(=O)CNS(=O)(=O)c2c(C)cc(C)cc2C)cc1,8,nt,nt,nt,-3,nt,
CC(C)CCn1c(CN2CCN(Cc3ccccc3)CC2)nc2c1c(=O)[nH]c(=O)n2C,7,4,22,0.8,-4,nt,
O=C(COc1cc2oc(=O)c3c(c2cc1Cl)CCC3)NCCCn1ccnc1,-4,nt,nt,nt,-1,nt,
O=S(=O)(Nc1cccc2ncccc12)c1cccs1,99*,-25,30,0.7,19,61*,Diaph ctr 10uM=62*;Diaph ctr 30uM=56*
Cc1nc2cc(NC(=O)c3ccc(Br)s3)ccc2s1,67*,nt,nt,nt,-7,30,
O=[N+]([O-])c1ccc(COc2ccc(Br)cc2CN2CCOCC2)cc1,65*,-1,26,0.7,-5,24,
Cc1ccc([N+](=O)[O-])c2cccnc12,31,4,6,0.9,-2,nt,
O=c1[nH]cnc2scc(-c3ccsc3)c12,0,6,20,0.8,1,nt,
Nc1nc(SCC(=O)Nc2ccccc2Sc2ccc(Cl)cc2)n[nH]1,110*,8,15,0.9,1,77*,Diaph ctr 10uM=73*;Diaph ctr 30uM=54*
Nc1nn2c(-c3ccccc3)cc(=O)[nH]c2c1N=Nc1ccc(Br)cc1,-2,12,32,0.7,-25,nt,
Cc1cc2nc3c(=O)[nH]c(=O)[nH]c3nc2c([N+](=O)[O-])c1N,50,30,65*,0.3,26,40,
CC1(OC(=O)CCc2ccccc2)C(=O)C=C2C=C(c3ccc(C#N)cc3)N(C(CO)CO)C=C2C1=O (centres undefined),65*,nt,nt,nt,22,23,
O=C(/C=C/c1ccco1)Nc1scc(-c2ccccc2)c1C(=O)O,75*,nt,nt,nt,5,22,
c1ccc(Oc2c3ccccc3nc3ccccc23)cc1,-7,nt,nt,nt,6,nt,
CC(C)NCC(O)c1ccc(NS(C)(=O)=O)cc1 (centres undefined),-13,7,0,1,-1,nt,
C#CCOCCOCCOCCNc1nc(N2CCN(C(=O)CCCCCCCCCCNC(=O)[C@H](CCCCN)n3cc(CCO)nn3)CC2)nc(N2CCN(C(=O)CCCCCCCCCCNC(=O)[C@H](CCCCN)n3cc(CCO)nn3)CC2)n1,68*,nt,nt,nt,-10,23,
O=C(Nc1cccc([N+](=O)[O-])c1)C1C2CC/C=C\CCC21 (centres undefined),17,nt,nt,nt,-2,nt,
COc1ccc(NC(=O)c2cc3ccccn3n2)cc1,64*,-1,20,0.8,0,33,
